The source of these data is ChEMBL document CHEMBL4602702, “Red-Emitting Dibenzodiazepinone Derivatives as Fluorescent Dualsteric Probes for the Muscarinic Acetylcholine M2 Receptor” (J Med Chem, 2020).

The nature of data set [1]: Chemical stability of compound in PBS buffer assessed as retention time at pH 7.4 and 22 degree C measured up to 48 hrs by RP-HPLC analysis. In kind it is physicochemical. The note with it: pH 7.4, 48 h. Summed up:
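Fluorescent ligand stability checked in PBS pH 7.4 over 48 h by RP-HPLC on a C18 column with an aqueous TFA/acetonitrile gradient, oven at 25 °C, detection at 220 nm.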

The target in data set [2] is Muscarinic acetylcholine receptor M3 (Homo sapiens, UniProt P20309). Briefly: Displacement of [3H]-NMS from human muscarinic M3 receptor stably expressed in CHO-K9 cells by radioligand competitive binding assay. Type of data set: cell-based. Summed up:
(§1)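 Equilibrium competition binding at live CHO-hMxR cells with [3H]NMS at M1 0.2, M2 0.2, M3 0.2, M4 0.1, M5 0.3 nM. […] Four-parameter logistic fit converted to pKi; at least three experiments in triplicate (some two).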
In general terms: In a radioligand displacement assay an active substance lowers the binding of a labelled ligand.

For data set [3], the target named is T1, Muscarinic acetylcholine receptor M1 (Homo sapiens, UniProt P11229).
T1 sequence (P11229 whole entry): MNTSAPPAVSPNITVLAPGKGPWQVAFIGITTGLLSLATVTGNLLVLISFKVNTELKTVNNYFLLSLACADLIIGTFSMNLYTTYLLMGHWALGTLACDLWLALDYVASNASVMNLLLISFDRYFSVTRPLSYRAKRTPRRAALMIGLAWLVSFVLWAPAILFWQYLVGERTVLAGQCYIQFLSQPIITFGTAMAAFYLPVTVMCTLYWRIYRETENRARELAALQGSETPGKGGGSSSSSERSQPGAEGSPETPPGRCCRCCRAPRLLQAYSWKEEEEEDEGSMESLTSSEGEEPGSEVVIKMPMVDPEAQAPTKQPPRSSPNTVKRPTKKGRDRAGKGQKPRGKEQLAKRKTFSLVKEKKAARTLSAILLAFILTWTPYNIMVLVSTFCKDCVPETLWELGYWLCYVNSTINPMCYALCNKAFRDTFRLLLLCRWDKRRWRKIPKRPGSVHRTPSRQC
The data set is described as follows: Displacement of [3H]-NMS from human muscarinic M1 receptor stably expressed in CHO-K9 cells by radioligand competitive binding assay. In kind it is cell-based. Summed up: as §1

In data set [4] the target is T2, Muscarinic acetylcholine receptor M2 (Homo sapiens) (UniProt P08172).
T2 sequence (whole entry): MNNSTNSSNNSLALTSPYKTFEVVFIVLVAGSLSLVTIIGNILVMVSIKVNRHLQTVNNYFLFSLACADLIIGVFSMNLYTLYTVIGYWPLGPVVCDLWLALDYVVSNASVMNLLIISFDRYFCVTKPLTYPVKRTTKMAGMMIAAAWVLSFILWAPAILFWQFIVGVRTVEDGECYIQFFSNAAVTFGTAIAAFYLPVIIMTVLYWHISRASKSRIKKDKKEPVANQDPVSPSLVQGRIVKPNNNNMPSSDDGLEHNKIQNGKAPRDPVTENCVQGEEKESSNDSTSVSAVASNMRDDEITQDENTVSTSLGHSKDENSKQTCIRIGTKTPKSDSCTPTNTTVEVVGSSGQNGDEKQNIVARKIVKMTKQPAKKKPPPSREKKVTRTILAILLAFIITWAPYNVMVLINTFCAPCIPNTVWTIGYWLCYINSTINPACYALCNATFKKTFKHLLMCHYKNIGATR
Briefly: Binding affinity to human muscarinic M2 receptor expressed in CHO-K9 cells assessed as association rate constant at 22 +/- 1 degree C incubated under shaking condition in dark for 1 to 300 mins by flow cytometric saturation binding study. In kind it is cell-based. A general note: Flow cytometry measures light scatter and fluorescence of single cells or particles in a stream.

In data set [5] the target is T2, Muscarinic acetylcholine receptor M2 (Homo sapiens). The data set is described as follows: Binding affinity to human muscarinic M2 receptor expressed in CHO-K9 cells assessed as observed association rate constant at 22 +/- 1 degree C incubated under shaking condition in dark for 1 to 300 mins by flow cytometric saturation binding study. In kind it is cell-based.

The target in data set [6] is T3, Muscarinic acetylcholine receptor M2 (Homo sapiens, UniProt P08172).
T3 sequence (P08172 whole entry): T2 sequence (whole entry)
Briefly: Antagonist activity at human muscarinic M2 receptor expressed in HEK293 cells co-expressing HA-Galphaq/i5 assessed as inhibition of carbachol-induced IP1 accumulation at 22 degree C pre-incubated for 180 mins followed by carbachol addition and further incubated at 37 degree C for 90 mins by HTRF assay. In kind it is functional, cell-based. Summed up:
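HEK-hM2-Gαqi5-HA cells (transient transfection) preincubated with antagonist at 22 °C for 180 min, then carbachol 0.3 μM (≈EC80) added and incubation continued at 37 °C for 90 min. Readout is inhibition of IP1 accumulation as pIC50, mean ± SEM of n independent experiments, each in duplicate.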

In data set [7] the target is T2, Muscarinic acetylcholine receptor M2 (Homo sapiens). Briefly: Binding affinity to human muscarinic M2 receptor expressed in CHO-K9 cells assessed as increase in intracellular fluorescence intensity at 30 nM incubated for 45 mins by confocal microscopy.
The target in data set [8] is T4, Muscarinic acetylcholine receptor M5 (Homo sapiens, UniProt P08912).
T4 sequence (P08912 whole entry): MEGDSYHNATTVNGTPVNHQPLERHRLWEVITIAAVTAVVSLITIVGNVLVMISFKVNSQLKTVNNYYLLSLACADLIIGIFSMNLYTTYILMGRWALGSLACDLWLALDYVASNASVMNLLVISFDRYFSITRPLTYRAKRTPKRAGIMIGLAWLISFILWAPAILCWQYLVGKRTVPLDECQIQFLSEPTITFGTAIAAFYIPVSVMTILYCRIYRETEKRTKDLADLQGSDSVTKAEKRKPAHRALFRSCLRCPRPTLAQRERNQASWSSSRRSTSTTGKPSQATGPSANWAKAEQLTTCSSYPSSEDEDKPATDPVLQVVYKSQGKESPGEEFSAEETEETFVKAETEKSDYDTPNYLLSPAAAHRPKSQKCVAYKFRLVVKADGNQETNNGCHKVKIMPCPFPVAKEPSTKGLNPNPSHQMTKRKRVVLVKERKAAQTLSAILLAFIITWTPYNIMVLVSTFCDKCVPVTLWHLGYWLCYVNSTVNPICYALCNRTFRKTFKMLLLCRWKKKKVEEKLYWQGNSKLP
Briefly: Displacement of [3H]-NMS from human muscarinic M5 receptor stably expressed in CHO-K9 cells by radioligand competitive binding assay. In kind it is cell-based. In outline:
as §1

In data set [9] the target is T2, Muscarinic acetylcholine receptor M2 (Homo sapiens). Briefly: Binding affinity to human muscarinic M2 receptor expressed in […] cells assessed as unspecific binding at Kd incubated in dark at 22 degree C for 2 hrs in presence of atropine by FACSCalibur flow cytometric saturation binding study relative to control. In kind it is cell-based.
The target in data set [10] is T3, Muscarinic acetylcholine receptor M2. The data set is described as follows: Binding affinity to human muscarinic M2 receptor expressed in CHO-K9 cells incubated in dark measured after 60 mins by Hoechst H33342 dye based confocal plate reader assay. In kind it is cell-based. The note with it: for pKd: read-out: Kd; for Kd: read-out: pKd (converted). In outline: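 Live CHO-hMxR cells (M1 or M2) incubated with fluorescent ligand at 22 °C in the dark for 1 h, washed, then imaged at once by high-content confocal plate reader.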

pIC50, pKd, pKi: −log10 of the molar value. The source made the active and inactive calls. The rule behind the calls is not given here. Some results are limits rather than exact numbers.

Muscarinic acetylcholine receptor M3, sequence (P20309 whole entry): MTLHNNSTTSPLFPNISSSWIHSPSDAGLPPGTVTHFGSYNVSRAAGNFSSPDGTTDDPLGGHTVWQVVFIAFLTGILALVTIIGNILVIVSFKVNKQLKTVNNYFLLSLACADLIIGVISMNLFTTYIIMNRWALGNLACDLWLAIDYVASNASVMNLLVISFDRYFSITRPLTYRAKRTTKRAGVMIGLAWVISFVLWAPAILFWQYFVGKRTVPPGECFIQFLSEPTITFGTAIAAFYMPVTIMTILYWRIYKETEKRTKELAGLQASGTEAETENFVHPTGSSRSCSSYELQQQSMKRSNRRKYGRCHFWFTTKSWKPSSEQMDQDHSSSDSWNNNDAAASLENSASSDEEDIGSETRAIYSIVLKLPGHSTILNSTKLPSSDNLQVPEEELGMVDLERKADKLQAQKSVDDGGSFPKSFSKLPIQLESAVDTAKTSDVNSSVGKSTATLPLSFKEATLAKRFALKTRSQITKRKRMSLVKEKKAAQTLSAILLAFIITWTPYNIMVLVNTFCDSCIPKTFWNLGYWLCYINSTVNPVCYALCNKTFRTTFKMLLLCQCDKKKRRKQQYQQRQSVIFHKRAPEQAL

Turning to `CC1(C)C(/C=C/C=C/C=C2/N(CCCCCC(=O)NCc3cc(C(=O)NCCNC(=O)CCc4cn(CCCCC5CCN(CC(=O)N6c7ccccc7NC(=O)c7ccccc76)CC5)cn4)cc(C(=O)NCCNC(=O)CCc4cn(CCCCC5CCN(CC(=O)N6c7ccccc7NC(=O)c7ccccc76)CC5)cn4)c3)c3ccc(S(=O)(=O)O)cc3C2(C)C)=[N+](CCCCS(=O)(=O)[O-])c2ccccc21.O=C(O)C(F)(F)F.O=C(O)C(F)(F)F.O=C(O)C(F)(F)F`, the Retention_time in [1] came to 10.4 min. For the same molecule, the negative logarithm of the Ki (pKi) (commonly the negative decadic logarithm of the Ki, by convention in mol/L) in [2] was 7.12; in [3] it was 8.64; in data set [8], 6.39. Besides, the K in data set [4] amounted to 81700 M⁻¹ s⁻¹; in data set [5], 0.024 min⁻¹. The pIC50 – broadly, the IC50 on a negative log10 scale, so that one unit is a factor of ten – in [6] is 7.76. Besides, in [7], the outcome was Active. Further, the Activity in data set [9] was < 5%. The pKd (in general, −log10 of the Kd, conventionally taken in molar units) in data set [10] is 8.54. The Kd in [10] was 5.62 nM.
As to `CC1(C)C(/C=C/C=C/C=C2/N(CCCCCC(=O)NCCN3CCN(CCCCC4CCN(CC(=O)N5c6ccccc6NC(=O)c6ccccc65)CC4)CC3)c3ccc(S(=O)(=O)O)cc3C2(C)C)=[N+](CCCCS(=O)(=O)[O-])c2ccccc21.O=C(O)C(F)(F)F.O=C(O)C(F)(F)F`, the Retention_time in data set [1] is 18.2 min. The pKi was 7.09 in data set [2], 8.54 in data set [3] and 6.87 in data set [8]. In addition, the K in [4] was found to be 158000 M⁻¹ s⁻¹; in data set [5] it was 0.014 min⁻¹. Also, the pIC50 in data set [6] was 7.41. The outcome in [7] was Active. Also, in data set [9], the Activity turned out to be 10%. In [10], the pKd is 8.28. For the same molecule, the Kd in data set [10] was 4.68 nM.
For `CC1(C)C(/C=C/C=C/C=C2/N(CCCCCC(=O)NCCNC(=O)CCc3cn(CCCCC4CCN(CC(=O)N5c6ccccc6NC(=O)c6ccccc65)CC4)cn3)c3ccc(S(=O)(=O)O)cc3C2(C)C)=[N+](CCCCS(=O)(=O)[O-])c2ccccc21.O=C(O)C(F)(F)F`, the Retention_time in data set [1] was found to be 10.3 min. In addition, the pKi was 6.81 in data set [2], 8.28 in data set [3] and 6.78 in data set [8]. Further, the K in [4] was found to be 61700 M⁻¹ s⁻¹; in data set [5] it was 0.026 min⁻¹. Also, the pIC50 in data set [6] is 7.24. The result in data set [7] was Active. Moreover, the Activity in [9] was 10%. In addition, in data set [10], the pKd was 7.90. Further, the Kd in [10] was 11.5 nM.
